Hits are enriched below; roughly 1.2% of the tested compounds scored in any of these assays.
PREPL inh: PREPL enzyme inhibitors, primary screen, biochemical, fluorescence polarization; inhibition, % at 5.96 µM; recombinant PREPL, fluorescence polarization activity-based probe; Prolyl endopeptidase-like (Homo sapiens), Q4J6C6; AID 2751, 2010; actives 0.68% (n = 320,000); in the data active means inhibition above about 43%
IDE cell inh: human IDE inhibitors in live cells, primary screen, fluorescence polarization, HEK cells, FAbetaB substrate | actives 0.41% (n = 320,000) | FAbetaB cleavage | inhibition, % at 5.59 µM;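 active means percent inhibition above the average of all tested compounds plus 3 SD, set per screening campaign, cut at about 16% in these data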;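 further: IDE supplied by intact live HEK cells; FP after avidin binding of uncleaved biotin substrate so inhibition keeps polarization high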
IDE act: human IDE activators in live cells, primary screen, fluorescence polarization, HEK cells, FAbeta-B substrate; FAbeta-B cleavage; 0% vehicle, 100% cell-free pure enzyme wells; AID 493087, 2011; activation, % at 5.96 µM; actives 0.073% (n = 340,000);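 active means activation above the mean of all tested compounds plus 3 SD, set per screening campaign, cut at about 17% in these data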
ASAP1 inh: inhibitors of human ASAP1 ArfGAP activity, primary screen, biochemical, fluorescence polarization; ASAP1-stimulated ARF1 GTP hydrolysis, GDP FP detection; inhibition, % at 16.5 µM; actives 0.19% (n = 360,000); AID 624377, 2012; in the data active means inhibition above about 25%
Target sequence (Q9ULH1 325-724 limits assumed): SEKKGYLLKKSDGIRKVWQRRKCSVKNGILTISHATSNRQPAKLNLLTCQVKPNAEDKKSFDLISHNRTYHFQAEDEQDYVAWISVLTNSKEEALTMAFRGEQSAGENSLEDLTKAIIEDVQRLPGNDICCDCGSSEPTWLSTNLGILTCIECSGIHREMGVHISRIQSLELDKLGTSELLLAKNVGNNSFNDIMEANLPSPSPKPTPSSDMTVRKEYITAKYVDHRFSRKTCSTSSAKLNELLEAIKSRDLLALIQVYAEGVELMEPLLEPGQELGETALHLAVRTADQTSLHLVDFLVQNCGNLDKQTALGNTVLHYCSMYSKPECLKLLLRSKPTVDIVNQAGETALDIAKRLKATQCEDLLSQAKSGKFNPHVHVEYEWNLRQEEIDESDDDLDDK
ARFGAP1 inh: inhibitors of rat ARFGAP1 GAP activity, primary screen, biochemical, fluorescence polarization, GDP tracer; ADP-ribosylation factor GTPase-activating protein 1 (Rattus norvegicus), Q62848; Arfgap1-stimulated ARF1 GTP hydrolysis, GDP FP detection; inhibition, % at 16.5 µM; actives 0.26% (n = 360,000);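 active means inhibition above a per-plate limit, mean inhibition of low control wells plus 3 SD, cut at about 25% in these data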
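Material: rat Arfgap1 GAP domain (His6, aa 1-136), purified enzyme. Also added: human ARF1(Δ1-17)-GTP substrate. Compound dosing: 16.5 µM single point, 1.26% DMSO. Timing: enzyme reaction 120 min at 25 °C after 20 min preincubation. Signal: GDP detection by fluorescence polarization. Read-out basis: percent inhibition of GAP-stimulated GDP formation, scaled between DMSO and no-Arfgap1 medians.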
IDE cell inh cf: human IDE inhibitors in live cells, confirmation, fluorescence polarization, HEK cells, FAbetaB substrate; shares compounds with IDE cell inh; FAbetaB cleavage; inhibition, % at 5.59 µM; actives 51% (n = 1,200); AID 435028, 2010;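 active means mean inhibition across triplicate wells above the cutoff set by the earlier primary insulin-degrading enzyme screen, cut at about 16% in these data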
HEK293 tox: cytotoxicity in HEK cells, cytotoxicity control for IDE inhibitor project, cell-based, luminescence. shares compounds with IDE cell inh. HEK293 cytotoxicity, ATP luminescence. inhibition, % at 5.59 µM. actives 28% (n = 1,200); in the data active means inhibition above about 22%
FP fluor counter: fluorescent or optically active artefacts, dose response, artefact control for IDE inhibitor project, biochemical, fluorescence polarization | shares compounds with IDE cell inh | IC50, µM | 30 tested, under 10 active | FP counterscreen for fluorescent artifacts, IDE probe project | AID 588718, 2011; call rule not given here
A number is an active result; i = inactive; nt = not tested or not shown.

SMILES	PREPL inh	IDE cell inh	IDE act	ASAP1 inh	ARFGAP1 inh	IDE cell inh cf	HEK293 tox	others
O=C(NC1CC1)C1=C[C@H](c2ccc(Br)cc2)C[C@H](OCc2ccc(CO)cc2)O1	i	i	i	i	i	nt	nt
CN(C)c1ccc(/C=C2\C(=N)N3N=C(CC(=O)N4CCCCC4)SC3=NC2=O)cc1	i	21	i	i	i	49	i
O=C(COC(=O)CC1CCCCC1)Nc1c(Cl)cccc1Cl	i	i	i	i	i	nt	nt
CCCN1CCCCC(NC(=O)c2c(F)cccc2F)C1=O (configuration not stated)	nt	nt	nt	i	i	nt	nt
CCN(CC)S(=O)(=O)c1ccc(C(=O)Nn2cnnc2)cc1	i	i	i	i	i	nt	nt
COCn1c(-c2cccc(Br)c2)nc2ccccc21	i	17	i	i	i	i	i
Cc1nc(-c2cccnc2)sc1C(=O)Nc1cccc(C(F)(F)F)c1	i	i	i	i	i	nt	nt	FP fluor counter=i
CCCCCCc1cc2cc(-c3nnc(-c4ccccc4O)o3)c(=O)oc2cc1O	i	38	i	i	i	118	i
CCN1/C(=C\C=C2\C(=O)N(c3ccccc3)C(=S)N2C)Sc2ccccc21	nt	nt	i	i	i	nt	nt
CCN1C(=S)SC(=O)C1=C1C=C(C)N(Cc2ccco2)C(C)=C1	i	33	i	i	i	42	i
CCn1c(COc2ccc(C)cc2)nnc1SCc1ccc(C#N)cc1	i	18	i	i	i	i	i
Nc1ccc(N(CCO)CCO)cc1	i	i	i	i	i	nt	nt
Cc1ccc(N2CCN(C3=NC(=O)/C(=C\c4cn[nH]c4-c4ccccc4)S3)CC2)cc1	i	31	i	i	i	i	26
CC(=O)N(C(C)=O)N1C(=O)c2cccc3c(N4CCOCC4)ccc(c23)C1=O	i	17	i	i	i	i	i
COc1ccccc1N1C(=O)c2cccc3c(C(=O)O)ccc(c23)C1=O	i	i	i	i	i	nt	nt
CCC(C)C(NC(=O)C(C)NC(=O)CNC(=O)OC(C)(C)C)C(N)=O (configuration not stated)	i	i	i	i	i	nt	nt
COCc1cc(N2CCN(C(=O)OC(C)(C)C)C[C@H]2C)ccc1N1CC[C@@H](O)C1	nt	nt	nt	i	i	nt	nt
CCC(=O)N/N=C/c1ccc(-c2ccc([N+](=O)[O-])cc2)o1	i	i	i	i	i	nt	nt
COc1ccc(NC(=O)CSc2nnc(CN3CCOCC3)n2C)cc1Cl	i	22	i	i	i	23	i	FP fluor counter=i
CN(C)S(=O)(=O)c1cccc(-c2nn(-c3ccccc3)cc2/C=C2\SC(=S)NC2=O)c1	i	26	i	i	i	i	23
COc1cc2cc(C(=O)N/N=C/c3ccc(F)cc3)[nH]c2cc1OC	i	i	i	i	i	nt	nt
COC(=O)N1C[C@H](Oc2cccc3ccccc23)[C@H]2C[C@@H]1c1ccccc1O2	nt	nt	nt	i	i	nt	nt
Cc1c(CCC(=O)NCCCn2ccnc2)c(=O)oc2cc3oc4c(c3cc12)CCCC4	i	56	i	i	i	33	i	FP fluor counter=i
O=C(Nc1ccc2nc(-c3cccs3)[nH]c2c1)c1cccs1	i	21	i	i	i	i	22
COC(=O)C1=C(C)N(Cc2ccc(Cl)cc2)C(=S)NC1c1ccc(OC)cc1 (configuration not stated)	nt	nt	nt	i	i	nt	nt

From PubChem
